Results on 2 compounds are retold here after ChEMBL document CHEMBL4038305, “Benzoxaborole Antimalarial Agents. Part 5. Lead Optimization of Novel Amide Pyrazinyloxy Benzoxaboroles and Identification of a Preclinical Candidate” (J Med Chem, 2017).

By IC50 is commonly meant the midpoint of a concentration-inhibition curve. Usually Tmax stands for the time from dosing to the highest level. Usually AUC(0-inf) stands for the area under the concentration-time curve extrapolated to infinity. Higher therefore signals more exposure.

Data set [1] concerns Plasmodium berghei. In words: Antimalarial activity against Plasmodium berghei infected in Swiss Webster mouse assessed as mouse survival rate at 1 mg/kg administered once daily via oral gavage for 4 consecutive days beginning 1 hr after infection measured on day 7 post infection relative to control. Type of data set: functional. Put shortly:
(§1)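 Mice given an intraperitoneal injection of P. berghei-infected erythrocytes taken from a previously infected animal. Oral dosing once daily for 4 consecutive days, starting 1 h after infection. Vehicle: polyethylene glycol 300/propylene glycol/water (weight ratio 55/25/20). Percent survival recorded daily from day 4 to day 20. Chloroquine 30 mg/kg and vehicle-only groups served as controls.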

The subject of data set [2] is Plasmodium berghei. In words: Antimalarial activity against Plasmodium berghei infected in Swiss Webster mouse assessed as mouse survival rate at 1 mg/kg administered once daily via oral gavage for 4 consecutive days beginning 1 hr after infection measured on day 5 post infection relative to control. Type of data set: functional. The method in brief: as §1
Data set [3] relates to Plasmodium berghei. In words: Antimalarial activity against Plasmodium berghei infected in Swiss Webster mouse assessed as mouse survival rate at 3 mg/kg administered once daily via oral gavage for 4 consecutive days beginning 1 hr after infection measured on day 5 post infection relative to control. The data set is classed as functional. The method in brief: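 P. berghei-infected erythrocytes taken from a previously infected mouse were injected intraperitoneally. Oral dosing, once daily for 4 consecutive days, began 1 h after infection, in polyethylene glycol 300/propylene glycol/water (55/25/20 by weight). Chloroquine at 30 mg/kg was the positive control, with a vehicle-only group. Percent survival was recorded daily from day 4 to day 20.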

Data set [4] relates to Salmonella typhimurium. In words: Genotoxicity in Salmonella typhimurium TA1535 assessed as number of revertants per plate at 5 ug/plate in presence of rat liver S9 fraction by Ames test (reference value: 10). Conditions: salmonella enterica subsp. enterica serovar typhimurium. Type of data set: toxicity.
The test system of data set [5] is Lymphocyte. In words: Genotoxicity in human lymphocytes assessed as increase in frequency of micronucleated cells at 355.15 ug/mL after 3 hrs in presence of rat liver S9 fraction by micronucleus assay (reference value: 0.63%). The data set is classed as toxicity, cell-based. Conditions: s9, 3 h.
The subject of data set [6] is Rattus norvegicus. In words: Genotoxicity in rat assessed as micronucleated polychromatic erythrocytes in bone marrow at 2000 mg/kg administered via oral gavage measured after 24 hrs post dose by micronucleus assay (reference value: 0.07 +/- 0.05%). The data set is classed as toxicity, organism-based. Conditions: in vivo.
The test system of data set [7] is Plasmodium falciparum. In words: Antimalarial activity against intraerythrocytic stage of Plasmodium falciparum assessed as time required for maximal killing effect at 30 times IC50 preincubated for 24 hrs followed by [3H]-hypoxanthine addition measured after 24 hrs by scintillation counting method. Type of data set: functional. The method in brief:
(§2)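 In vitro P. falciparum parasite reduction ratio assay run at 10×, 30× and 100× IC50. Derived parameters: lag phase (time to maximal killing), PRR (parasites killed per life cycle) and PCT99.9% (time to clear 99.9% of the initial parasite population).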

For data set [8], the system named is Salmonella typhimurium. In words: Genotoxicity in Salmonella typhimurium TA100 assessed as number of revertants per plate at 5 ug/plate in absence of rat liver S9 fraction by Ames test (reference value: 154 +/- 9). The data set is classed as toxicity. The settings on record: salmonella enterica subsp. enterica serovar typhimurium. Background: The Ames test uses bacterial strains that need an amino acid and regain growth without it when mutated back.

Data set [9] concerns Lymphocyte. In words: Genotoxicity in human lymphocytes assessed as replication index at 160 ug/mL after 3 hrs in absence of rat liver S9 fraction by micronucleus assay relative to control. The data set is classed as toxicity, cell-based. Put shortly: (§3)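 Human lymphocytes exposed for 3 h with or without rat liver S9, or 28 h without S9, with 1% DMSO as vehicle control. Replication index = (binucleated + 2 × multinucleated cells)/total cells. Cytotoxicity (%) = 100 − (RI treated/RI vehicle) × 100.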

Data set [10] relates to Salmonella typhimurium. In words: Genotoxicity in Salmonella typhimurium TA98 assessed as number of revertants per plate at 15 ug/plate in absence of rat liver S9 fraction by Ames test (reference value: 14 +/- 6). The data set is classed as toxicity. The settings on record: salmonella enterica subsp. enterica serovar typhimurium.
The test system of data set [11] is Salmonella typhimurium. In words: Genotoxicity in Salmonella typhimurium TA98 assessed as number of revertants per plate at 15 ug/plate in presence of rat liver S9 fraction by Ames test (reference value: 19 +/- 8). Type of data set: toxicity. Conditions: salmonella enterica subsp. enterica serovar typhimurium.
The subject of data set [12] is Salmonella typhimurium. In words: Genotoxicity in Salmonella typhimurium TA100 assessed as number of revertants per plate at 5000 ug/plate in absence of rat liver S9 fraction by Ames test (reference value: 154 +/- 9). The data set is classed as toxicity. Conditions: salmonella enterica subsp. enterica serovar typhimurium.
Data set [13] has as its system Plasmodium falciparum. In words: Antimalarial activity against intraerythrocytic stage of Plasmodium falciparum assessed as time required to clear 99.9% of initial parasite population at 100 times IC50 preincubated for 24 hrs followed by [3H]-hypoxanthine addition measured after 24 hrs by scintillation counting method. The data set is classed as functional. Put shortly:
as §2

For data set [14], the system named is Lymphocyte. In words: Genotoxicity in human lymphocytes assessed as replication index at 80 ug/mL after 3 hrs in absence of rat liver S9 fraction by micronucleus assay relative to control. The data set is classed as toxicity, cell-based. Put shortly: as §3
The test system of data set [15] is Plasmodium falciparum. In words: Antimalarial activity against Plasmodium falciparum HB3 infected in human erythrocytes assessed as reduction in [3H]-hypoxanthine incorporation preincubated for 24 hrs followed by [3H]-hypoxanthine addition measured after 24 hrs by scintillation counting method. The data set is classed as functional, cell-based.
For data set [16], the system named is Salmonella typhimurium. In words: Genotoxicity in Salmonella typhimurium TA98 assessed as number of revertants per plate at 5 ug/plate in absence of rat liver S9 fraction by Ames test (reference value: 14 +/- 6). The data set is classed as toxicity. The settings on record: salmonella enterica subsp. enterica serovar typhimurium.
The test system of data set [17] is Salmonella typhimurium. In words: Genotoxicity in Salmonella typhimurium TA98 assessed as number of revertants per plate at 1500 ug/plate in absence of rat liver S9 fraction by Ames test (reference value: 14 +/- 6). The settings on record: salmonella enterica subsp. enterica serovar typhimurium. The data set is classed as toxicity.
Data set [18] has as its system Salmonella typhimurium. In words: Genotoxicity in Salmonella typhimurium TA98 assessed as number of revertants per plate at 500 ug/plate in presence of rat liver S9 fraction by Ames test (reference value: 19 +/- 8). Type of data set: toxicity. Conditions: salmonella enterica subsp. enterica serovar typhimurium.
The subject of data set [19] is Salmonella typhimurium. In words: Genotoxicity in Salmonella typhimurium TA100 assessed as number of revertants per plate at 5000 ug/plate in presence of rat liver S9 fraction by Ames test (reference value: 141 +/- 1). Type of data set: toxicity. Conditions: salmonella enterica subsp. enterica serovar typhimurium.
Data set [20] concerns Plasmodium falciparum. In words: Antimalarial activity against Plasmodium falciparum 7G8 infected in human erythrocytes assessed as reduction in [3H]-hypoxanthine incorporation preincubated for 24 hrs followed by [3H]-hypoxanthine addition measured after 24 hrs by scintillation counting method. The data set is classed as functional, cell-based.
The subject of data set [21] is Lymphocyte. In words: Genotoxicity in human lymphocytes assessed as replication index at 80 ug/mL after 3 hrs in presence of rat liver S9 fraction by micronucleus assay relative to control. Type of data set: toxicity, cell-based. Conditions: s9, 3 h. Put shortly: as §3
In another data set the test system is Escherichia coli. In words: Genotoxicity in Escherichia coli WP2uvrA assessed as number of revertants per plate at 1.5 ug/plate in presence of rat liver S9 fraction by Ames test (reference value: 42 +/- 6). The data set is classed as toxicity.
For data set [22], the system named is Plasmodium falciparum. In words: Antimalarial activity against Plasmodium falciparum D6 infected in human erythrocytes assessed as reduction in [3H]-hypoxanthine incorporation preincubated for 24 hrs followed by [3H]-hypoxanthine addition measured after 24 hrs by scintillation counting method. The data set is classed as functional, cell-based.
Data set [23] relates to Plasmodium falciparum. In words: Antimalarial activity against intraerythrocytic stage of Plasmodium falciparum assessed as time required for maximal killing effect at 100 times IC50 preincubated for 24 hrs followed by [3H]-hypoxanthine addition measured after 24 hrs by scintillation counting method. The data set is classed as functional. Put shortly: as §2
The nature of data set [24]: Tmax in Sprague-Dawley rat plasma at 5 mg/kg, po via gavage by HPLC/MS analysis. Type of data set: ADME, organism-based.
A short description of data set [25]: AUC (0 to infinity) in Sprague-Dawley rat at 5 mg/kg, po via gavage by HPLC/MS analysis. Type of data set: ADME, organism-based. Also noted: dose 5 mg/kg, route oral, time infinity. Conditions: in vivo.
Data set [26] relates to Salmonella typhimurium. In words: Genotoxicity in Salmonella typhimurium TA100 assessed as number of revertants per plate at 5 ug/plate in presence of rat liver S9 fraction by Ames test (reference value: 141 +/- 1). Conditions: salmonella enterica subsp. enterica serovar typhimurium. The data set is classed as toxicity.
Data set [27] has as its system Rattus norvegicus. In words: Genotoxicity in rat assessed as micronucleated polychromatic erythrocytes in bone marrow at 2000 mg/kg administered via oral gavage measured after 48 hrs post dose by micronucleus assay (reference value: 0.10 +/- 0.01%). Type of data set: toxicity, organism-based. Conditions: in vivo.

`Cc1c(Oc2cnc(C(=O)NC(C)CO)cn2)ccc2c1B(O)OC2` (stereo not drawn): the survival at 1 mg/kg in the data set with Plasmodium berghei [1] and in the data set on Plasmodium berghei [2] was 20% each time. The survival at 3 mg/kg in the data set on Plasmodium berghei [3] was 60%.

As to `Cc1c(Oc2cnc(C(=O)N3CC(C)(O)C3)cn2)ccc2c1B(O)OC2`, the Activity is 16 in the data set on Salmonella typhimurium [4]; 0.73% in the data set with Lymphocyte [5]; 0.09% in the data set on Rattus norvegicus [6]; 152 in the data set with Salmonella typhimurium [8]; 2% in the data set with Lymphocyte [9]; 15 in the data set with Salmonella typhimurium [10]. Besides, the Activity in the data set with Salmonella typhimurium [11] turned out to be 13; in the data set with Salmonella typhimurium [12], 20; in the data set on Lymphocyte [14] it was 3%; in the data set on Salmonella typhimurium [16], 12; in the data set on Salmonella typhimurium [17], 13; in the data set on Salmonella typhimurium [18], 18. The Activity is listed as 31 with Salmonella typhimurium [19]; 1% in the data set with Lymphocyte [21]; 39 with Escherichia coli; 128 in the data set with Salmonella typhimurium [26]; 0.1% in the data set on Rattus norvegicus [27]. Also, the Time in the data set with Plasmodium falciparum [7] and in the data set on Plasmodium falciparum [23] was 0 h each time. Further, in the data set with Plasmodium falciparum [13], the T99.9% was 30 h. Besides, the IC50 in the data set on Plasmodium falciparum [15] is 0.08 µM; in the data set on Plasmodium falciparum [20], 0.035 µM; with Plasmodium falciparum [22], 0.062 µM. Besides, the Tmax in data set [24] is 3.5 h. Besides, the AUC(0-inf) in [25] came out at 20.8 µg·h/mL.
